Experimental data taken from ChEMBL document CHEMBL5032505, “Design, Synthesis, and Activity Evaluation of Stereoconfigured Tartarate Derivatives as Potential Anti-inflammatory Agents In Vitro and In Vivo” (J Med Chem, 2021).
Activity calls are given as the source filed them. No cut-off for these calls is given here.

Legend:
[1] = Inhibition of soybean LOX using arachidonic acid as substrate incubated for 5 mins; design: species or system Glycine max
Outline: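 Soybean lipoxygenase in assay buffer, compounds at 10⁻⁴–10⁻⁸ M from DMSO stocks, triplicate. Reaction started with arachidonic acid and shaken 5 min. Chromogen added, shaken 5 min more, absorbance read at 490 nm. Blanks were buffer + AA. % inhibition computed with chromogen extinction coefficient 9.47 mM⁻¹.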

[2] = target: T1, Prostaglandin G/H synthase 1 (Ovis aries, UniProt P05979); assay: Inhibition of ovine COX-1 using arachidonic acid as substrate preincubated for 10 mins followed by substrate addition and measured after 2 mins by EIA
T1 sequence (P05979 whole entry): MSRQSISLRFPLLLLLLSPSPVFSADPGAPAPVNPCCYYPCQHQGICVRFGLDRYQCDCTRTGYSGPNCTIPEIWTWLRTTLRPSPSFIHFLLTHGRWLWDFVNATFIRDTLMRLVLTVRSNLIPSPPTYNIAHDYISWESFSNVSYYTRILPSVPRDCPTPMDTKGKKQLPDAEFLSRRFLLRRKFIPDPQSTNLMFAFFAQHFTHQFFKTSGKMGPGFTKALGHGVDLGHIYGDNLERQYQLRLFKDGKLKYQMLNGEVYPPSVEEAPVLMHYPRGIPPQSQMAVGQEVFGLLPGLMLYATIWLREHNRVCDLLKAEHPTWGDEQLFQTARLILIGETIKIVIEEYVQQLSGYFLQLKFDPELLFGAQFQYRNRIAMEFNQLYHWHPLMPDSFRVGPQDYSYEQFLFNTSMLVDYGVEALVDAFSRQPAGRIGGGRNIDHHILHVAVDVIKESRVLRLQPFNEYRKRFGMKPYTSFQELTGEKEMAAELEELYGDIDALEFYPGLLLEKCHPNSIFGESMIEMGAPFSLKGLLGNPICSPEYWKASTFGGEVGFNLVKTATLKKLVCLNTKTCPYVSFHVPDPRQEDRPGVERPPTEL
Outline: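 COX-1 EIA run at 10⁻⁴–10⁻⁸ M in triplicate. Enzyme with heme in reaction buffer plus inhibitor, incubated 10 min at 37 °C. Boiled (3 min) enzyme served as background. Prostaglandin output quantified to give IC50.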

Mus musculus [3] = assay: Antiinflammatory activity in Swiss albino mouse model of carrageenan-induced paw edema assessed as reduction in paw thickness at 5 mg/kg, administered 30 mins prior to carrageenan challenge and measured upto 360 mins relative to control; format: functional; design: scale not given: the % may be the effect or the level left; settings: time 390 min, 6.5 h
Outline: (§1)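 100 μL freshly prepared 1% carrageenan injected into the subplantar hind paw, with indomethacin (10 mg/kg) or test compound given 30 min before. Dose–response arm used 0.5, 2.5, 5, 10, 20 mg/kg. Six animals per group. Paw thickness (mm) read at 15, 30, 60, 120, 180, 240, 300, 360 min. Result expressed as % decrease versus control.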

Mus musculus [4] = assay: Analgesic activity in Swiss albino mouse assessed as inhibition of acetic acid-induced writhing at 5 mg/kg, ip administered 30 mins prior to acetic acid challenge and measured after 30 mins relative to control; format: functional; design: scale not given: the % may be the effect or the level left
Outline: (§2)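 Mice pretreated i.p. with indomethacin (10 mg/kg) or test compound (5 mg/kg) 30 min before 0.6% v/v acetic acid injection. Control group also received acetic acid. Animals placed in a transparent box and abdominal writhings counted for 30 min. Six animals per group, one-way ANOVA with Tukey's test, mean ± SEM.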

Mus musculus [5] = assay: Analgesic activity in Swiss albino mouse assessed as inhibition of acetic acid-induced writhing at 10 mg/kg, ip administered 30 mins prior to acetic acid challenge and measured after 30 mins relative to control; format: functional; design: scale not given: the % may be the effect or the level left; settings: time 60 min, 1 h; outline: as §2
[6] = target: Prostaglandin G/H synthase 1 (Homo sapiens) (UniProt P23219); assay: Inhibition of COX1 in human whole blood assessed as reduction in calcium ionophore-stimulated TXB2 production by ELISA; format: tissue-based
Prostaglandin G/H synthase 1 (Homo sapiens), sequence (P23219 whole entry): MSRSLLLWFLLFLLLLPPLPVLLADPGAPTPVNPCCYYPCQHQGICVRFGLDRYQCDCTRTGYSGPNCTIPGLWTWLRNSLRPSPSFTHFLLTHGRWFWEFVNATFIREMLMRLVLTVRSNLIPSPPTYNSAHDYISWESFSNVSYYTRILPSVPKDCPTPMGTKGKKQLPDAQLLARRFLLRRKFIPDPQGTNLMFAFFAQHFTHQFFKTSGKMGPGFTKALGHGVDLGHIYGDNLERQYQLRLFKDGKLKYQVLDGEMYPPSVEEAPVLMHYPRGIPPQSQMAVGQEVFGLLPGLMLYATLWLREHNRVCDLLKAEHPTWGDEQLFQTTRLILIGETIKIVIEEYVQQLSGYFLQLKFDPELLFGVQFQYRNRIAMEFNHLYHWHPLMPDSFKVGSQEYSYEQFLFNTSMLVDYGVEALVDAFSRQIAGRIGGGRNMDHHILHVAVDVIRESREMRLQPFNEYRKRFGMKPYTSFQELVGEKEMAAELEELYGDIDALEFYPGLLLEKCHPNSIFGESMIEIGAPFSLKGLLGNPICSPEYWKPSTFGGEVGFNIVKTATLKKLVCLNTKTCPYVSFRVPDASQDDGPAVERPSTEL

Mus musculus [7] = assay: Antiinflammatory activity in Swiss albino mouse model of carrageenan-induced paw edema assessed as reduction in paw thickness at 10 mg/kg, administered 30 mins prior to carrageenan challenge and measured upto 360 mins; format: functional; design: scale not given: the % may be the effect or the level left; settings: time 390 min, 6.5 h; outline: as §1

Structure (SMILES)	IC50 [1] [µM]	IC50 [2] [µM]	further results
COc1ccc(-n2nc(CCC(=O)N(C)O)cc2-c2ccc(Cl)cc2)cc1 [TEPOXALIN]	0.15	–	–
CC(c1cc2ccccc2s1)N(O)C(N)=O (configuration not stated) [ZILEUTON]	0.3	–	–
CCOC(=O)[C@H](OCc1cnnn1[C@H](Cc1ccc(O)cc1)C(=O)OC)[C@@H](OCc1cnnn1[C@@H](Cc1ccc(O)cc1)C(=O)OC)C(=O)OCC	0.14	> 10	–
COC(=O)[C@H](Cc1c[nH]c2ccccc12)n1nncc1COc1ccc2ccccc2c1-c1c(OCc2cnnn2[C@@H](Cc2c[nH]c3ccccc23)C(=O)OC)ccc2ccccc12	1	90	–
CCOC(=O)Cn1nncc1COc1ccc2ccccc2c1-c1c(OCc2cnnn2CC(=O)OCC)ccc2ccccc12	11	70	–
CCOC(=O)Cn1nncc1CO[C@@H](C(=O)OCC)[C@@H](O)C(=O)OCC	6	95	–
CCOC(=O)[C@H](O)[C@@H](OCc1cnnn1[C@@H](Cc1ccc(O)cc1)C(=O)OC)C(=O)OCC	12	80	–
Cc1ccc(-c2cc(C(F)(F)F)nn2-c2ccc(S(N)(=O)=O)cc2)cc1 [CELECOXIB]	–	–	Activity (Mus musculus [3]): 33%; Activity (Mus musculus [4]; time 60 min, 1 h): 62%
COc1ccc2c(c1)c(CC(=O)O)c(C)n2C(=O)c1ccc(Cl)cc1 [INDOMETHACIN]	–	–	Activity (Mus musculus [5]): 55%; Activity [6]: 0.9 ng/mL; Activity (Mus musculus [7]): 30%
CCOC(=O)Cn1nncc1CO[C@@H](C(=O)OCC)[C@@H](OCc1cnnn1CC(=O)OCC)C(=O)OCC	0.3	60	Activity (Mus musculus [4]; time 60.0 min): Active
Cc1ccc(S(=O)(=O)n2cc(C(=O)C(=O)N[C@H](C(=O)NCC(=O)O)c3c[nH]c4ccccc34)c3ccccc32)cc1	0.08	12.9	–
CCOC(=O)[C@H](OCc1cnnn1[C@@H](Cc1ccc(O)cc1)C(=O)OC)[C@@H](OCc1cnnn1[C@@H](Cc1ccc(O)cc1)C(=O)OC)C(=O)OCC	0.15	> 10	Activity (Mus musculus [4]; time 60.0 min): inactive
O=C(O)[C@H](OCc1cnnn1[C@@H](Cc1ccccc1)C(=O)O)[C@@H](OCc1cnnn1[C@@H](Cc1ccccc1)C(=O)O)C(=O)O	0.5	–	Activity (Mus musculus [4]; time 60.0 min): inactive
COC(=O)[C@H](Cc1ccccc1)n1nncc1COc1ccc2ccccc2c1-c1c(OCc2cnnn2[C@@H](Cc2ccccc2)C(=O)OC)ccc2ccccc12	3	150	–
CCOC(=O)[C@H](OCc1cnnn1[C@@H](CO)C(=O)OC)[C@@H](OCc1cnnn1[C@@H](CO)C(=O)OC)C(=O)OCC	1.3	54	Activity (Mus musculus [4]; time 60.0 min): Active
CCOC(=O)[C@H](OCc1cnnn1[C@@H](Cc1c[nH]c2ccccc12)C(=O)OC)[C@@H](OCc1cnnn1[C@@H](Cc1c[nH]c2ccccc12)C(=O)OC)C(=O)OCC	0.45	> 10	Activity (Mus musculus [4]; time 60.0 min): inactive
CCOC(=O)[C@H](O)[C@@H](OCc1cnnn1[C@@H](CO)C(=O)OC)C(=O)OCC	14	110	–
COc1cc(-c2cc(C(=O)CCCOc3ccc4ccc(=O)oc4c3)nn2-c2ccccc2)cc(OC)c1OC	0.87	53.1	–
O=C1NC(=O)C(=Cc2cn(C[C@H](O)COc3cc(O)c4c(=O)cc(-c5ccccc5)oc4c3)c3ccccc23)C(=O)N1	0.0015	0.34	–
COC(=O)[C@H](Cc1ccc(O)cc1)n1nncc1COc1ccc2ccccc2c1-c1c(OCc2cnnn2[C@@H](Cc2ccc(O)cc2)C(=O)OC)ccc2ccccc12	0.6	> 10	Activity (Mus musculus [4]; time 60.0 min): inactive
CC1(C)Cc2c(-c3ccccc3)c(-c3ccc(Cl)cc3)c(CC(=O)O)n2C1 [LICOFELONE]	0.18	0.21	–
COC(=O)[C@H](CO)n1nncc1COc1ccc2ccccc2c1-c1c(OCc2cnnn2[C@@H](CO)C(=O)OC)ccc2ccccc12	6	86	–
CCOC(=O)[C@H](O)[C@@H](OCc1cnnn1[C@@H](Cc1ccccc1)C(=O)OC)C(=O)OCC	8	55	–
CCOC(=O)[C@H](OCc1cnnn1[C@@H](Cc1ccccc1)C(=O)OC)[C@@H](OCc1cnnn1[C@@H](Cc1ccccc1)C(=O)OC)C(=O)OCC	0.09	90	–
